Measurements reported in ChEMBL document CHEMBL1126878, “4,5-Dihydro-1-phenyl-1H-2,4-benzodiazepines: novel antiarrhythmic agents” (J Med Chem, 1993).

Tests used:
Canis familiaris = experiment: Minimal effective dose that resulted in significant reduction in PVC frequency in conscious dogs by po administration after 24 hours of coronary artery ligation; format: functional; conditions: Canis lupus familiaris, read-out: MED
Method in brief: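 Dogs (8.0–19.1 kg) underwent LAD occlusion under halothane anesthesia with Holter electrodes. 24 h after occlusion, animals with PVCs exceeding 50% of heart rate were dosed orally by gavage with agent in water (n = 4 per group). Holter recorded 1 h before and 12–24 h after dosing.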

Cavia porcellus [1] = experiment: Minimal effective dose that resulted in significant delay in the onset of arrhythmias in guinea pig with iv administration of aconitine hydrochloride; format: functional; conditions: read-out: MED
Method in brief: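 Guinea pigs (n = 6 per dose, parallel groups) received agent or saline iv (1 mL/kg) 10 min before a lethal aconitine hydrochloride challenge (34 μg/kg iv). Times to first PVC, sustained VT and VF (>15 s) were recorded and compared with concurrent controls by one-way ANOVA. MED taken from an ascending semilogarithmic dose escalation as the dose giving significant delay in arrhythmia onset.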

Cavia porcellus [2] = experiment: Effective dose in vivo for cardiac refractoriness (ERP) using paced guinea pig model; format: functional
Method in brief: (§1)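 Guinea pig paced in vivo model. Hemodynamics recorded in normal sinus rhythm; ERP measured during brief pacing at baseline and 10 min after dosing. Bolus of 1 mL/kg via left ventricular catheter for doses <10 mg/kg; higher doses infused over 1 min. Cumulative dosing every 15 min up to the maximally tolerated dose (dP/dt reduced >50%). ED20 (ERP +20 ms) and dP/dt20 (20% drop in LV pressure-rise rate) derived by linear regression of individual dose-response curves.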

Cavia porcellus [3] = experiment: In vivo index of cardiac contractility using paced guinea pig model; format: functional; method in brief: as §1
[4] = target: Sodium channel protein type 5 subunit alpha (cardiac sodium channel) (Rattus norvegicus, UniProt P15389); experiment: in vitro; conditions: sodium channel from cardiac myocytes, probe [3H]batrachotoxin ([3H]BTX)
Sequence of Sodium channel protein type 5 subunit alpha (cardiac sodium channel) (P15389 whole entry): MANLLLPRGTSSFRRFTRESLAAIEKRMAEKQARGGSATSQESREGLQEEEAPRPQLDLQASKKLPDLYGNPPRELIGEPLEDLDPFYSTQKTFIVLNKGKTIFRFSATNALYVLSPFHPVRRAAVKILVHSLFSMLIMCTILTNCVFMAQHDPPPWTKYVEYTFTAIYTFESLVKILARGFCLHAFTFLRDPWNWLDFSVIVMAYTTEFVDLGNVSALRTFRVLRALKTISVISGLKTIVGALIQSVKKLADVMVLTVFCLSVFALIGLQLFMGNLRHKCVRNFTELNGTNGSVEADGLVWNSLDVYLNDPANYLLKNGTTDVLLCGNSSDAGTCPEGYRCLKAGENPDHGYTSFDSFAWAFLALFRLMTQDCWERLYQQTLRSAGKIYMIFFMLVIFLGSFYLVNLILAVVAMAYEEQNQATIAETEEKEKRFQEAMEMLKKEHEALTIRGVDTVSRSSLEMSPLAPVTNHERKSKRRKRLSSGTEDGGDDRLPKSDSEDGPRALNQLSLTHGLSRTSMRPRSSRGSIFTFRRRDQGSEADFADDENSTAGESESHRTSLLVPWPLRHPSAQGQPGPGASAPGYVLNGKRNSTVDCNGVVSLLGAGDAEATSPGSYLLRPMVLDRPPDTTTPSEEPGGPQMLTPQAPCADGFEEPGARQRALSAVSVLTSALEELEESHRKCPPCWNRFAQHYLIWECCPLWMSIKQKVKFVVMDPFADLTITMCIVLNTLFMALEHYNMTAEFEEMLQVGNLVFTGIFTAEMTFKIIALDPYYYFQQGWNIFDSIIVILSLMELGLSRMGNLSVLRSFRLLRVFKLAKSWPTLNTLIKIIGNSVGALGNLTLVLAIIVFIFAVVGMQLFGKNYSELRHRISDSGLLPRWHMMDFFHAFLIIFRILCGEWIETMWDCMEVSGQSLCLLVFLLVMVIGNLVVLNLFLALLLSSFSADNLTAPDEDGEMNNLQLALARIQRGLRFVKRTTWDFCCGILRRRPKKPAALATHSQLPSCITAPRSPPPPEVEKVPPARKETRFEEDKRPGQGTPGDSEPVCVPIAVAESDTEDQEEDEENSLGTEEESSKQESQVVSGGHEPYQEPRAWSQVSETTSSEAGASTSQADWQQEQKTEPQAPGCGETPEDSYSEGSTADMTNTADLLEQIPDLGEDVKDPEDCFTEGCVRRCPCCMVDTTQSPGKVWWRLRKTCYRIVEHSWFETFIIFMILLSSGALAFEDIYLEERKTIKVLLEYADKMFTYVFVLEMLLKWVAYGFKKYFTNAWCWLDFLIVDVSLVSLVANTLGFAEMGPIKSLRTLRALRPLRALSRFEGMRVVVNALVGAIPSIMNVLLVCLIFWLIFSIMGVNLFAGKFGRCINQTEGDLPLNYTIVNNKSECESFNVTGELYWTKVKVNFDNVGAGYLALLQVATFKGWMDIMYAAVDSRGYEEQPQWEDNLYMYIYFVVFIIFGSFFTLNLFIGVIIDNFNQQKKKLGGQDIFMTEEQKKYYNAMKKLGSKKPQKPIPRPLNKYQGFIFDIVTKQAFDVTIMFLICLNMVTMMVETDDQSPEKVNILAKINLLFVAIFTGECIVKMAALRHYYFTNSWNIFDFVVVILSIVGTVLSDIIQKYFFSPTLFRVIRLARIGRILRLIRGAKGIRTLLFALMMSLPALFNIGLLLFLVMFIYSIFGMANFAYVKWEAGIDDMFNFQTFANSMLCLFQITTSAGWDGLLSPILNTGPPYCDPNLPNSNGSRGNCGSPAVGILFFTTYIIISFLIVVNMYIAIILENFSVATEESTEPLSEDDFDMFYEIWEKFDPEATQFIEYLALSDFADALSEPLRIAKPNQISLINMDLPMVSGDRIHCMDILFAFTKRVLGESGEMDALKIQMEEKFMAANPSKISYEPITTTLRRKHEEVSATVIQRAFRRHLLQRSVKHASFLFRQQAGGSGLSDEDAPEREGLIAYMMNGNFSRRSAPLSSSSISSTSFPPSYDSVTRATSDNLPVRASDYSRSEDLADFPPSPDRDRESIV

Felis catus [5] = experiment: Effective refractory period (ERP) after iv administration to anesthetized, acutely infarcted cats at 1 mg/kg; format: functional
Method in brief: (§2)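 Anesthetized cats given a slow iv bolus, with single-stage LAD occlusion 10 min later. Stimulating current raised until fibrillation; three baseline sequences about 15 min apart. Pacing repeated every 15 min for 2 h after occlusion, then every 30 min, for 5 h in total. Values are the mean maximum change over 5 h in VFT (mamps) or ERP (ms); cardioversion at 14–50 J.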

Felis catus [6] = experiment: Ventricular fribrillation threshold (VFT) after iv administration to anesthetized, acutely infarcted cats at 1 mg/kg; format: functional, Heart; method in brief: as §2
Felis catus [7] = experiment: Effective refractory period (ERP) after iv administration to anesthetized, acutely infarcted cats at x mg/kg; format: functional; method in brief: as §2
Felis catus [8] = experiment: Ventricular fribrillation threshold (VFT) after iv administration to anesthetized, acutely infarcted cats at 0.3 mg/kg; format: functional, Heart; method in brief: as §2
Felis catus [9] = experiment: Ventricular fribrillation threshold (VFT) after iv administration to anesthetized, acutely infarcted cats at 3 mg/kg; format: functional, Heart; method in brief: as §2
Felis catus [10] = experiment: Effective refractory period (ERP) after iv administration to anesthetized, acutely infarcted cats at 0.3 mg/kg; format: functional; method in brief: as §2
Felis catus [11] = experiment: Ventricular fribrillation threshold (VFT) after iv administration to anesthetized, acutely infarcted cats at 5 mg/kg; format: functional, Heart
Method in brief: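 Anesthetized cats received a slow iv bolus of test agent, followed 10 min later by single-stage LAD occlusion. Before dosing, VFT was measured three times about 15 min apart as baseline, raising the stimulating current until fibrillation was induced. After occlusion, pacing was repeated every 15 min for 2 h, then every 30 min, to 5 h. The value is the mean maximum VFT change (mamps) over 5 h.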

Felis catus [12] = experiment: Effective refractory period (ERP) after iv administration to anesthetized, acutely infarcted cats at 0.03 mg/kg; format: functional; method in brief: as §2
Felis catus [13] = experiment: Ventricular fribrillation threshold (VFT) after iv administration to anesthetized, acutely infarcted cats at 0.03 mg/kg; format: functional, Heart; method in brief: as §2
Felis catus [14] = experiment: Effective refractory period (ERP) after iv administration to anesthetized, acutely infarcted cats at 3 mg/kg; format: functional; method in brief: as §2

## CCC1=NC(c2ccccc2)c2ccccc2CN1C.Cl (centres undefined)
Canis familiaris
  minimal effective dose: 10 mg/kg
Cavia porcellus [1]
  minimal effective dose: 3 mg/kg
Cavia porcellus [2]
  ED20: 0.6 mg/kg
Cavia porcellus [3]
  dP/dt20: 0.8 mg/kg
[4]
  inhibition at 10 µM: 50%
Felis catus [5]
  ERP: 13 ms
Felis catus [6]
  VFT: 84 mA

## CN1Cc2ccccc2C(c2ccccc2)N=C1CCc1ccccc1.Cl (centres undefined)
Canis familiaris
  minimal effective dose: 3 mg/kg
Cavia porcellus [1]
  minimal effective dose: < 3 mg/kg
Cavia porcellus [2]
  ED20: 0.04 mg/kg
Cavia porcellus [3]
  dP/dt20: 0.02 mg/kg
Felis catus [5]
  ERP: 61 ms
Felis catus [6]
  VFT: 95 mA

## CCC1=N[C@@H](c2ccccc2)c2ccccc2CN1C.Cl
Canis familiaris
  minimal effective dose: > 10 mg/kg
Cavia porcellus [1]
  minimal effective dose: 3 mg/kg
Cavia porcellus [2]
  ED20: 7.1 mg/kg
Cavia porcellus [3]
  dP/dt20: 0.09 mg/kg
[4]
  inhibition at 10 µM: 45%

## CN1Cc2ccccc2[C@@H](c2ccccc2)N=C1CCc1ccccc1.Cl
Canis familiaris
  minimal effective dose: 3 mg/kg
Felis catus [7]
  ERP: 13 ms
Felis catus [8]
  VFT: 37 mA
Cavia porcellus [1]
  minimal effective dose: 0.1 mg/kg
Cavia porcellus [2]
  ED20: 0.03 mg/kg
Cavia porcellus [3]
  dP/dt20: 0.03 mg/kg

## CCOC(=O)C1(c2ccccc2)N=C(CC)N(C)Cc2ccccc21.O=C(O)/C=C/C(=O)O (centres undefined)
Canis familiaris
  minimal effective dose: 3 mg/kg
Felis catus [7]
  ERP: 47 ms
Felis catus [8]
  VFT: 84 mA
Cavia porcellus [1]
  minimal effective dose: < 3 mg/kg
Cavia porcellus [2]
  ED20: 0.4 mg/kg
Cavia porcellus [3]
  dP/dt20: 0.1 mg/kg
[4]
  inhibition at 10 µM: 56%

## CCC1=NC(C)(c2ccccc2)c2ccccc2CN1C.O=C(O)/C=C/C(=O)O (centres undefined)
Canis familiaris
  minimal effective dose: 10 mg/kg
Felis catus [7]
  ERP: 78 ms
Cavia porcellus [1]
  minimal effective dose: < 3 mg/kg
Cavia porcellus [2]
  ED20: 0.7 mg/kg
Cavia porcellus [3]
  dP/dt20: 1.2 mg/kg
Felis catus [9]
  VFT: 81 mA
[4]
  inhibition at 10 µM: 60%

## CN1Cc2ccccc2C(c2ccccc2)N=C1CCc1ccc(Cl)cc1.O=C(O)/C=C/C(=O)O (centres undefined)
Canis familiaris
  minimal effective dose: 3 mg/kg
Felis catus [7]
  ERP: 45 ms
Cavia porcellus [1]
  minimal effective dose: 3 mg/kg
Cavia porcellus [2]
  ED20: 0.1 mg/kg
Cavia porcellus [3]
  dP/dt20: 0.85 mg/kg
[4]
  inhibition at 10 µM: 97%
Felis catus [6]
  VFT: 93 mA

## CCC1=N[C@H](c2ccccc2)c2ccccc2CN1C.Cl
Canis familiaris
  minimal effective dose: 10 mg/kg
Felis catus [8]
  VFT: 63 mA
Felis catus [10]
  ERP: 16 ms
Cavia porcellus [1]
  minimal effective dose: 3 mg/kg
Cavia porcellus [2]
  ED20: 0.3 mg/kg
Cavia porcellus [3]
  dP/dt20: 0.3 mg/kg
[4]
  inhibition at 10 µM: 42%

## CN1Cc2ccccc2[C@H](c2ccccc2)N=C1CCc1ccccc1.Cl
Canis familiaris
  minimal effective dose: 10 mg/kg
Cavia porcellus [1]
  minimal effective dose: 0.1 mg/kg
Cavia porcellus [2]
  ED20: 0.02 mg/kg
Cavia porcellus [3]
  dP/dt20: 0.02 mg/kg
Felis catus [5]
  ERP: 21 ms
Felis catus [6]
  VFT: 82 mA

## CN1Cc2ccccc2C(C)(c2ccccc2)N=C1CC(O)c1ccccc1 (centres undefined)
Canis familiaris
  minimal effective dose: 10 mg/kg
Cavia porcellus [1]
  minimal effective dose: < 3 mg/kg
Cavia porcellus [2]
  ED20: 0.1 mg/kg
Cavia porcellus [3]
  dP/dt20: 0.1 mg/kg
[4]
  inhibition at 10 µM: 92%

## CC(C)N(CCC(C(N)=O)(c1ccccc1)c1ccccn1)C(C)C (centres undefined) [DISOPYRAMIDE]
Canis familiaris
  minimal effective dose: 40 mg/kg
Felis catus [7]
  ERP: 26 ms
Felis catus [11]
  VFT: 73 mA
Cavia porcellus [1]
  minimal effective dose: 1 mg/kg
Cavia porcellus [2]
  ED20: 0.2 mg/kg
Cavia porcellus [3]
  dP/dt20: 0.03 mg/kg
[4]
  inhibition at 10 µM: 17%

## CN(CCOc1ccc(NS(C)(=O)=O)cc1)CCc1ccc(NS(C)(=O)=O)cc1 [DOFETILIDE]
Felis catus [12]
  ERP: 85 ms
Felis catus [13]
  VFT: 43 mA

## O=C(NCC1CCCCN1)c1cc(OCC(F)(F)F)ccc1OCC(F)(F)F (centres undefined) [FLECAINIDE]
Canis familiaris
  minimal effective dose: 10 mg/kg
Felis catus [14]
  ERP: 5 ms
Cavia porcellus [1]
  minimal effective dose: 3 mg/kg
Cavia porcellus [2]
  ED20: 12.8 mg/kg
Cavia porcellus [3]
  dP/dt20: 1.8 mg/kg
Felis catus [9]
  VFT: 30 mA
[4]
  inhibition at 10 µM: 74%

## C=C[C@H]1CN2CC[C@H]1C[C@@H]2[C@@H](O)c1ccnc2ccc(OC)cc12 [QUINIDINE]
Canis familiaris
  minimal effective dose: 30 mg/kg
Cavia porcellus [1]
  minimal effective dose: 1 mg/kg
Cavia porcellus [2]
  ED20: 7.2 mg/kg
Cavia porcellus [3]
  dP/dt20: 2.5 mg/kg
[4]
  inhibition at 10 µM: 68%
